Screening results: PubChem BioAssay, several laboratories
An excerpt weighted towards active compounds, which were near 2.5% of everything screened.
NALP1 inh = NALP1 inflammasome inhibitors in reconstituted yeast, colorimetric, S. cerevisiae, triplicate retest | hit rate 0.61% among 280,000 | S. cerevisiae NALP1/ASC/caspase-1 growth, X-gal OD620, 72 h | inhibition, % at 10 µM; in the data active = inhibition mostly above about 24%, no sharp cut-off; inactive = mostly below about 32%
MC4R barr agon = MC4R agonists recruiting beta-arrestin, primary screen, cell-based, luminescence, agonist arm of biased-ligand search | Melanocortin receptor 4 (Homo sapiens), P32245 | U2OS MC4R beta-arrestin complementation; percent of melanotan II response, DMSO zero | hit rate 0.98% among 360,000 | activation, % at 8.9 µM;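 active = activation above a per-plate cutoff, the mean activation of sample wells on that plate plus 3 SD, cut at about 8% in these data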
Target sequence (P32245 whole entry, looked up): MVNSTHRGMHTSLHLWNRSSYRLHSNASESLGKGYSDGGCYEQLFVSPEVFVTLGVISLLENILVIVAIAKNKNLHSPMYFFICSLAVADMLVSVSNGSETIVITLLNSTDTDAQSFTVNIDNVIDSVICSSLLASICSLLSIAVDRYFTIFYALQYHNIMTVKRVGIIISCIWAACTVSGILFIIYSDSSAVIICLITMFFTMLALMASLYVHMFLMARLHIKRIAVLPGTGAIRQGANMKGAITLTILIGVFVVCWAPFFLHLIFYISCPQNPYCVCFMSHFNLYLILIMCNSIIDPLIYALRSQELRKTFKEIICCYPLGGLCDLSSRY
A1 inh = caspase 3/7 activation in MEF A1-2A-BIM cells, primary screen, A1 inhibitor project, cell-based, luminescence, HTS; Caspase-Glo 3/7 luminescence, 3 h; percent of clofoctol response, vehicle zero; hit rate 0.066% among 330,000; caspase activation, % (test concentration not listed);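 active = over half of replicate activation scores above 10%, or exactly half above 10 with the replicate mean above 10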
NALP3 yeast inh = NALP3 inflammasome inhibitors in reconstituted yeast, primary screen, luminescence, uHTS | Yeast reconstituted NLRP3/ASC/caspase-1, beta-gal luminescence, 24 h | inhibition, % at 10 µM | hit rate 0.39% among 330,000 | AID 2825, 2010;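 active = inhibition of 50% or more; inactive = inhibition below 50%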;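 also: plate controls were induced DMSO wells for no effect and uninduced yeast grown without galactose for full effect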
MC4R antag cAMP = MC4R antagonists of cAMP signaling, primary screen, cell-based, TR-FRET, antagonist arm of biased-ligand search; Melanocortin receptor 4 (Homo sapiens), P32245; MC4R-expressing cells, MTII-stimulated cAMP, LANCE TR-FRET; inhibition, % at 6.5 µM; hit rate 0.48% among 360,000;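 active = inhibition above its plate's cutoff, the mean of tested wells on that plate plus 3 SD, cut at about 29% in these data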;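 also: 0% = Melanotan II alone and 100% = Melanotan II plus saturating MCL0020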
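Assay system: U2OS-MC4R stable cell line; Also added: Melanotan II; Technique: Eu-cAMP/anti-cAMP TR-FRET, emission 671 nm; Times: 30-min compound, 1-h challenge, 1-h detection, room temperature.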
TbMetRS inhib = T. brucei MetRS inhibitors, primary screen, biochemical, luminescence; methionyl-tRNA synthetase (Trypanosoma brucei brucei); purified T. brucei MetRS, ATP depletion, Kinase-Glo luminescence; inhibition, % at 11.9 µM; hit rate 0.4% among 360,000;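 active = inhibition above a per-plate cutoff of the control wells' mean inhibition plus 3 SD, cut at about 5.5% in these data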;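 also: 0% = DMSO wells median and 100% = median of wells with control inhibitor compound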
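Test system: purified T. brucei MetRS enzyme. Also added: ATP, methionine and E. coli bulk tRNA substrates. Compound: 11.9 µM single point. Schedule: 15 min enzyme-compound preincubation, 2 h reaction, 10 min detection, 25 °C. Signal: luciferase luminescence of residual ATP, Kinase-Glo. Evaluation: percent inhibition versus plate control medians. Controls: DMSO wells, low control.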
NALP3 yeast conf = NALP3 inhibitors retested in yeast, confirmation, luminescence, single concentration; shares compounds with NALP3 yeast inh; yeast expressing human NALP3; inhibition, % at 10 µM; hit rate 81% among 1,300; AID 435006, 2010; in the data active = inhibition above about 48%
Casp1-ASC yeast = CASP1-PYCARD signaling inhibition in yeast, confirmatory test, counterassay for NLRP3 inhibitor program, one-dose | yeast expressing Caspase-1-ASC, luminescence counter screen | shares compounds with NALP3 yeast inh | hit rate 66% among 1,000 | inhibition, % at 10 µM
NALP3 retest = NALP3 inhibitors in yeast, repeat test, confirmation, luminescence, single concentration, retest | shares compounds with NALP3 yeast inh | yeast expressing human NALP3, luminescence read-out | inhibition, % at 10 µM | hit rate 53% among 1,000 | AID 488794, 2010
* hit, by the source's call. Rule as the data show it, unless noted: active = inhibition above about 50%; inactive = the rest.

Screening Cc1c(/C(Cc2ccccc2)=N/O)c2ccccc2n1C returned NALP1 inh 22.2, MC4R barr agon -0.4, A1 inh 0.2, NALP3 yeast inh 56.4*, MC4R antag cAMP 4.6, TbMetRS inhib -1.9, NALP3 yeast conf 60.8*, Casp1-ASC yeast 51.5* and NALP3 retest 52.8*.
Screening Cc1ccc2nc(N/N=C\c3ccc([N+](=O)[O-])o3)nc(-c3ccccc3)c2c1 returned NALP1 inh -5.2, MC4R barr agon 1.2, A1 inh 2.6, NALP3 yeast inh 56.9*, MC4R antag cAMP 17.9, TbMetRS inhib -0.9, NALP3 yeast conf 44.1, Casp1-ASC yeast 42.6 and NALP3 retest 33.1.
Cc1ccc(NC(=S)NNC(C)(C)C)cc1 was read as NALP1 inh 29.7, MC4R barr agon -1.9, A1 inh 0.7, NALP3 yeast inh 51.3*, MC4R antag cAMP 1.6, TbMetRS inhib -0.9, NALP3 yeast conf 43.2, Casp1-ASC yeast 61.0* and NALP3 retest 30.7.
`N#C/C(=C/c1ccc(N2CCCCCC2)o1)c1ccc(F)cc1` gave MC4R barr agon -2.5, A1 inh 1.6, NALP3 yeast inh 32.2, MC4R antag cAMP 18.1 and TbMetRS inhib -1.1.
Screening COc1ccc(C(=O)NN/C(C)=C/C(=O)C(F)(F)C(F)(F)C(F)(F)F)cc1 returned NALP1 inh 40.9, MC4R barr agon -0.1, A1 inh -0.5, NALP3 yeast inh 56.7*, MC4R antag cAMP 15.7, TbMetRS inhib 0.0, NALP3 yeast conf 45.0*, Casp1-ASC yeast 40.1 and NALP3 retest 30.8.
Screening O=C(Cn1c(=O)n(CCC(=O)N2CCCCC2)c(=O)c2sccc21)NCc1ccccc1 returned NALP1 inh -4.0, MC4R barr agon -0.3, A1 inh -1.7, NALP3 yeast inh 19.2, MC4R antag cAMP 16.5 and TbMetRS inhib 0.2.
`Cc1ccc(C)c(OC(=O)c2cccnc2Cl)c1C` gave NALP1 inh 5.7, MC4R barr agon -2.0, A1 inh -1.5, NALP3 yeast inh 6.1, MC4R antag cAMP -4.2 and TbMetRS inhib -0.4.
For CCCCNC(=O)[C@]1(C)CCC[C@@]2(C)C3CC[C@@]4(C)C[C@]3(CCC21)CC4=O (some centres undefined) the results were MC4R barr agon -1.1, A1 inh 2.7, NALP3 yeast inh 53.9*, MC4R antag cAMP 8.8, TbMetRS inhib -0.3, NALP3 yeast conf 50.4*, Casp1-ASC yeast 60.0* and NALP3 retest 53.0*.
`CC1(C)C[C@H](O)[C@@]23C[C@@H](OC2=O)[C@]2(C)C(=CCC4[C@@]5(C)CC[C@H](O)C(C)(C)C5CC[C@]42C)[C@@H]3C1` (some centres undefined) gave A1 inh 0.8, NALP3 yeast inh 50.8*, NALP3 yeast conf 68.4*, Casp1-ASC yeast 41.4 and NALP3 retest 41.4.
For NCCc1nnc(SCc2c(Cl)cccc2Cl)o1 the results were NALP1 inh 39.1*, MC4R barr agon 3.2, A1 inh 0.4, NALP3 yeast inh 83.5*, MC4R antag cAMP 13.8, TbMetRS inhib 0.4, NALP3 yeast conf 82.2*, Casp1-ASC yeast 83.2* and NALP3 retest 91.5*.
c1cc(-c2cc3cc4c(cc3cn2)OCO4)cs1 was read as MC4R barr agon -1.0, A1 inh -4.9, NALP3 yeast inh 57.3*, MC4R antag cAMP -1.9, TbMetRS inhib -0.1, NALP3 yeast conf 51.3*, Casp1-ASC yeast 48.5 and NALP3 retest 45.7.
CC(Oc1ccccc1)C(=O)Nc1cc(Cl)ccc1-n1cncn1 (centres undefined) was read as MC4R barr agon 2.7, A1 inh 0.3, NALP3 yeast inh 56.9*, MC4R antag cAMP 9.0, TbMetRS inhib -0.4, NALP3 yeast conf 58.7*, Casp1-ASC yeast 52.3* and NALP3 retest 46.0.
NCCC(=O)N1c2ccccc2Sc2ccc(Cl)cc21 was read as NALP1 inh 22.6, MC4R barr agon 0.8, A1 inh 1.3, NALP3 yeast inh 72.7*, MC4R antag cAMP 17.3, TbMetRS inhib -0.1, NALP3 yeast conf 84.9*, Casp1-ASC yeast 77.9* and NALP3 retest 87.0*.
For COc1ccc2c(c1OC)CN1CCc3cc4c(cc3[C@@H]1[C@@H]2O)OCO4 the results were NALP1 inh 21.7, MC4R barr agon 0.6, A1 inh 0.0, NALP3 yeast inh 25.5, MC4R antag cAMP -2.3 and TbMetRS inhib -0.3.
Screening N#Cc1ccc(C(=O)OCCCc2cc3ccccc3c(=O)o2)cc1 returned MC4R barr agon 1.6, A1 inh 0.3, NALP3 yeast inh 65.6*, MC4R antag cAMP 3.1, TbMetRS inhib -0.4, NALP3 yeast conf 61.2*, Casp1-ASC yeast 60.8* and NALP3 retest 63.1*.
`Cc1ccc(S(=O)(=O)N(C)/N=C/c2ccc(N(C)C)cc2)cc1` gave NALP1 inh 23.2, MC4R barr agon -1.6, A1 inh 2.0, NALP3 yeast inh 51.0*, MC4R antag cAMP 8.2, TbMetRS inhib -0.1, NALP3 yeast conf 54.1*, Casp1-ASC yeast 18.9 and NALP3 retest 27.4.
Cc1c(CCOC(=O)CC23CC4CC(CC(C4)C2)C3)sc[n+]1CC(=O)c1ccc(Br)cc1 was read as NALP1 inh 21.6, MC4R barr agon -0.4, A1 inh 0.8, NALP3 yeast inh -2.2, MC4R antag cAMP -0.4 and TbMetRS inhib -0.5.
Screening COc1cc(C)ccc1OCc1cc(C(=O)N2CCN(C3CCCCC3)CC2)no1 returned NALP1 inh 24.9, MC4R barr agon -0.4, NALP3 yeast inh 18.4, MC4R antag cAMP -7.6 and TbMetRS inhib -0.9.
Screening O=C(C[n+]1ccccc1)N/N=C/c1cc(Br)ccc1O returned NALP1 inh -7.6, MC4R barr agon -1.7, A1 inh -1.9, NALP3 yeast inh 63.7*, MC4R antag cAMP 7.8, TbMetRS inhib -0.2, NALP3 yeast conf 66.5*, Casp1-ASC yeast 51.4* and NALP3 retest 65.6*.
For CCn1nc(NC(=O)COC)c2cc3cccc(C)c3nc21 the results were NALP1 inh -1.3, MC4R barr agon -0.4, A1 inh -0.1, NALP3 yeast inh 25.5, MC4R antag cAMP -8.8 and TbMetRS inhib -1.1.
